Results from ChEMBL document CHEMBL2440113, “Synthesis, radiofluorination, and in vivo evaluation of novel fluorinated and iodinated radiotracers for PET imaging and targeted radionuclide therapy of melanoma” (J Med Chem, 2013).

What was measured:
Conditions in all cases: in vivo
[1] = test system: Mus musculus; test: Biodistribution in tumor of C57BL/6J mouse harboring mouse B16-Bl6 cells at 8 to 12 MBq, iv after 1 hr by PET analysis; format: ADME, organism-based, Neoplasm
Method in brief: (§1)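 Static whole-body PET at 1 h after tail-vein injection of [18F]tracer (9-12 MBq/0.15 mL) in C57BL/6J mice carrying subcutaneous B16Bl6 shoulder tumours (3x10⁵ cells), imaged day 10 or 14. Mice under ketamine/xylazine ip. 25 min acquisition, OSEM reconstruction. ROI % ID/g = counts/g/min ÷ injected dose; ratios = tumour % ID/g ÷ organ % ID/g. n=2-8; mean ± SD.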

[2] = Ratio of drug level in tumor to muscle in C57BL/6J mouse harboring mouse B16-Bl6 cells at 8 to 12 MBq, iv after 1 hr by PET analysis; format: ADME, organism-based; method in brief: as §1
[3] = Ratio of drug level in tumor to bone in C57BL/6J mouse harboring mouse B16-Bl6 cells at 8 to 12 MBq, iv after 1 hr by PET analysis; format: ADME, organism-based; method in brief: as §1
[4] = test system: Bone; test: Biodistribution in bone of C57BL/6J mouse harboring mouse B16-Bl6 cells at 8 to 12 MBq, iv after 1 hr by PET analysis; format: ADME, organism-based, Bone element
Method in brief: (§2)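 C57BL/6J mice were inoculated s.c. on the right shoulder with 3x10⁵ B16Bl6 cells in PBS under isoflurane, and imaged at day 10 or 14 (tumor volume 431.8 ± 154.3 mm³). The ¹⁸F tracer was given i.v. via tail vein, 8-12 MBq (methods: 9-12 MBq/0.15 mL). Under ketamine/xylazine i.p., a 25-min whole-body static PET scan ran at 1 h. ROI %ID/g = counts/g/min ÷ injected dose. n=2-8; mean ± SD.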

[5] = test system: Mus musculus; test: Biodistribution in eye of C57BL/6J mouse harboring mouse B16-Bl6 cells at 8 to 12 MBq, iv after 1 hr by PET analysis; format: ADME, organism-based; method in brief: as §2
[6] = test system: Muscle tissue; test: Biodistribution in muscle of C57BL/6J mouse harboring mouse B16-Bl6 cells at 8 to 12 MBq, iv after 1 hr by PET analysis; format: ADME, organism-based; method in brief: as §2

Row | SMILES | Drug uptake [1] [% ID/g] | Ratio [2] | Ratio [3] | Drug uptake [4] [% ID/g] | Drug uptake [5] [% ID/g] | Drug uptake [6] [% ID/g]
1 | CCN(CC#CC[18F])CCNC(=O)c1cnc2cc(I)ccc2n1 | 4.16 | 5.07 | 1.46 | 2.77 | 2.7 | 0.82
2 | CCN(C/C=C/C[18F])CCNC(=O)c1cnc2cc(I)ccc2n1 | 6.74 | 8.27 | 1.99 | 3.39 | 9.49 | 0.83
3 | CCN(CC[18F])CCNC(=O)c1cnc2cc(I)ccc2n1 | 2.02 | 1.95 | 1.31 | 1.31 | 1.4 | 1.02
4 | CCN(CCC[18F])CCNC(=O)c1cnc2cc(I)ccc2n1 | 10.56 | 11.86 | 1.5 | 7.05 | 10.46 | 0.9
